Assay results collected from several papers.
Each line is one published result; the experiments were not run side by side.
Medium: plasma

Compound	host	route	dose	setting	endpoint	value
Cc1cc(S(=O)(=O)N[C@H]2CC[C@H](CN3CCN(c4cccc(NC5CCC(=O)NC5=O)c4)CC3)CC2)ccc1Nc1ncc(C(F)(F)F)c(N2CCC[C@](C)(O)C2)n1 (some centres unmarked)	rat	intravenous	2 mg/kg		clearance	43 mL/min/kg
CC[C@H](C)[C@H](NC(=O)[C@@H]1CCCN1C(=O)CNC(=O)[C@H](Cc1ccccc1)NC(=O)[C@H](CC(N)=O)NC(=O)[C@H](CC(N)=O)NC(=O)[C@H](CO)NC(=O)[C@H](CO)NC(=O)[C@H](Cc1c[nH]cn1)NC(=O)[C@H](CCCNC(=N)N)NC(=O)[C@H](CC(C)C)NC(=O)[C@H](Cc1ccccc1)NC(=O)[C@H](CCC(=O)O)NC(=O)[C@H](C)NC(=O)[C@H](CC(C)C)NC(=O)[C@H](CCCNC(=N)N)NC(=O)[C@H](CCC(N)=O)NC(=O)[C@@H](NC(=O)[C@H](C)NC(=O)[C@@H]1CSSC[C@H](NC(=O)[C@H](CCCCN)NC(=O)CC[C@H](NC(=O)CCCCCCCCCCCCCCCCCCC(=O)O)C(=O)O)C(=O)N[C@@H](CC(N)=O)C(=O)N[C@@H]([C@@H](C)O)C(=O)N[C@@H](C)C(=O)N[C@@H]([C@@H](C)O)C(=O)N1)[C@@H](C)O)C(=O)N[C@@H](CC(C)C)C(=O)N1CCC[C@H]1C(=O)N1CCC[C@H]1C(=O)N[C@H](C(=O)N[C@@H](CC(N)=O)C(=O)N[C@H](C(=O)NCC(=O)N[C@@H](CO)C(=O)N[C@@H](CC(N)=O)C(=O)N[C@H](C(=O)N1CCC[C@H]1C(N)=O)[C@@H](C)O)C(C)C)[C@@H](C)O	male Sprague-Dawley rat	subcutaneous	30 nmol/kg	single dose	CL/F	0.112 mL/min/kg
CC[C@@H]([C@H](C)O)n1ncn(-c2ccc(N3CCN(c4ccc(OC[C@@H]5CO[C@@](Cn6cncn6)(c6ccc(F)cc6F)C5)cc4)CC3)cc2)c1=O	Sprague-Dawley rat	oral	40 mg/kg		CL/F	79 mL/min/kg
C1=C/COCc2cc(ccc2OCCN2CCCC2)Nc2nccc(n2)-c2cccc(c2)COC/1	rat	oral	36 mg/kg		CL/F	11700 mL/h
CCN(CC)Cc1ccc2cc(COC(=O)Nc3ccc(C(=O)NO)cc3)ccc2c1	male Sprague-Dawley rat	oral	10 mg/kg		CL/F	20.2 mL/min/kg
C=CC(=O)N1CCC([C@@H]2CCNc3c(C(N)=O)c(-c4ccc(Oc5ccccc5)cc4)nn32)CC1	Sprague-Dawley rat	oral	16 mg/kg		CL/F	224 mL/min/kg
Cc1cc(S(=O)(=O)NC2CC(N3CCN(CC4CCN(c5cccc6c5n(C)c(=O)n6C5CCC(=O)NC5=O)CC4)CC3)C2)ccc1Nc1ncc(C(F)(F)F)c(N2CCC[C@](C)(O)C2)n1 (some centres unmarked)	rat	intravenous	2 mg/kg		clearance	37 mL/min/kg
[2H]C([2H])([2H])NC(=O)c1cc(Oc2ccc(NC(=O)Nc3ccc(Cl)c(C(F)(F)F)c3)cc2)ccn1	rat	oral	40 mg/kg	single dose	CL/F	2.67 mL/min/kg
Cc1cc(S(=O)(=O)N[C@]2(C)C[C@H](N3CCN(CC4CCN(c5ccc6c(c5F)n(C)c(=O)n6C5CCC(=O)NC5=O)CC4)CC3)C2)ccc1Nc1ncc(C(F)(F)F)c(N2CCC[C@](C)(O)C2)n1 (some centres unmarked)	rat	intravenous	2 mg/kg		clearance	145 mL/min/kg
Cc1nc(Nc2ncc(C(=O)Nc3c(C)cccc3Cl)s2)cc(N2CC[C@@H](N)C2)n1	male Sprague-Dawley rat	intravenous	1 mg/kg		clearance	135 mL/min/kg
CC(=O)O[C@@H]1CC[C@@]2(C)[C@@H](CC[C@]3(C)[C@@H]2C(=O)C=C2[C@@H]4[C@@H](C)[C@H](C)CC[C@]4(C)CC[C@]23C)[C@@]1(C)C(=O)O	female Wistar rat	oral	1 mg/kg	single dose	CL/F	0.332 mL/min/kg
Cc1nc(Nc2ncc(C(=O)Nc3c(C)cccc3Cl)s2)cc(N2CC[C@H](O)C2)n1	male Sprague-Dawley rat	intravenous	1 mg/kg		clearance	6.83 mL/min/kg
CCOc1c([C@H](C)n2nc(C)c3c(N)ncnc32)cc(Cl)c(F)c1[C@@H]1CNC(=O)C1	male Sprague-Dawley rat	oral	2 mg/kg	single dose	CL/F	10.3 mL/min/kg
CNS(=O)(=O)c1ccc(Nc2ncc(C(F)(F)F)c(N3CCC[C@](C)(O)C3)n2)c(C)c1	rat	intravenous	2 mg/kg		clearance	31 mL/min/kg
CNC(=O)c1cc(Oc2ccc(NC(=O)Nc3ccc(Cl)c(C(F)(F)F)c3)cc2)ccn1	male Sprague-Dawley rat	oral	100 mg/kg	single dose	CL/F	96.7 mL/min/kg
CNS(=O)(=O)c1ccc(Nc2ncc(C(F)(F)F)c([C@H]3CC[C@@](C)(O)CC3)n2)c(C)c1	rat	intravenous	2 mg/kg		clearance	7 mL/min/kg
C[C@H]1Oc2cc(cnc2N)-c2c(nn(C)c2C#N)CN(C)C(=O)c2ccc(F)cc21	male Sprague-Dawley rat	oral	10 mg/kg	single dose	CL/F	66.7 mL/min/kg
